Active and inactive are the calls of the source. No cut-off for these calls is given here.

The text below walks through data of ChEMBL document CHEMBL1667743, “Functional in vivo imaging of cysteine cathepsin activity in murine model of inflammation” (Bioorg Med Chem, 2011).

Data set [1] addresses Stromelysin-1 (Homo sapiens) (UniProt P08254). Nature of the data set: Activity at MMP3. A digest of the protocol: (§1)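 Recombinant protease (10–40 nM final) incubated with 60.0 µM probe substrate; NIR fluorescence of cleaved quenched probe measured as in the in vitro cathepsin assay (λex 710 nm, λem 767 nm).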
Data set [2] concerns the target Neutrophil collagenase (Homo sapiens) (UniProt P22894). Nature of the data set: Activity at MMP8. Put shortly:
as §1

The target in data set [3] is Matrix metalloproteinase-9 (Homo sapiens) (UniProt P14780). Nature of the data set: Activity at MMP9. Put shortly: as §1
Matrix metalloproteinase-9 (Homo sapiens), sequence (P14780 whole entry): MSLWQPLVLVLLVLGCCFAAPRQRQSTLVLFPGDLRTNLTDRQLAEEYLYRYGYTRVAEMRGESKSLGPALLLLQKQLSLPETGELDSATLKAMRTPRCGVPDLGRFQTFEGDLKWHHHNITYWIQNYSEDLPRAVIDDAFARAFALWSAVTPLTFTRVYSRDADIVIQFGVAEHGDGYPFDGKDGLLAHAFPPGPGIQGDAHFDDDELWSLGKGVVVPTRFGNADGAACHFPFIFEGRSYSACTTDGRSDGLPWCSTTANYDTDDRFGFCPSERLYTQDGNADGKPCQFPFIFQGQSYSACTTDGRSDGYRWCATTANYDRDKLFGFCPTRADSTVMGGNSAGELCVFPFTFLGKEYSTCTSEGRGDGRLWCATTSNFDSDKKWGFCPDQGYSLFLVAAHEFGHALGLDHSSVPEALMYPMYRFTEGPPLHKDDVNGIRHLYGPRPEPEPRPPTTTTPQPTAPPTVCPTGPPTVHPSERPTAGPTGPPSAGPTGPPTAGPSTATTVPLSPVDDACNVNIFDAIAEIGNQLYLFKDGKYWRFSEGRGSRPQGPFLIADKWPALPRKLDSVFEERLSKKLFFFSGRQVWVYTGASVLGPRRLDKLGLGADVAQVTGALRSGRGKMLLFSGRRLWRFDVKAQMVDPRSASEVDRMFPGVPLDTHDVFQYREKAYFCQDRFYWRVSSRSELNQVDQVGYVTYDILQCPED
Data set [4] has as its target Matrix metalloproteinase-14 (Homo sapiens) (UniProt P50281). Nature of the data set: Activity at MMP14. A digest of the protocol: as §1
Data set [5] relates to Mus musculus. Nature of the data set: Activity at cathepsin S in zymosan-induced inflammatory paw edema mouse model assessed as ipsi/contralateral paw fluorescent signal at 20 uM, iv after 10 mins. Type of data set: functional, organism-based. Put shortly:
(§2)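 Mice given zymosan in one hind paw (n = 3); 24 h later 20 µM probe in PBS iv via tail vein (800 nmol/kg). Under 1.5–2% isoflurane, body temperature held with heating pads; tail and upper body masked; images at 10 min, 1, 3, 6, 24 h; identical ROIs over both hind paws, ipsi/contralateral ratio.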

Data set [6] relates to Mus musculus. Nature of the data set: Activity at cathepsin S in zymosan-induced inflammatory paw edema mouse model assessed as ipsi/contralateral paw fluorescent signal at 20 uM, iv after 180 mins. It is filed as functional, organism-based. A digest of the protocol: as §2
Data set [7] has as its system Mus musculus. Nature of the data set: Activity at cathepsin S in zymosan-induced inflammatory paw edema mouse model assessed as ipsi/contralateral paw fluorescent signal at 13.3 uM, iv after 24 hrs. Type of data set: functional, organism-based.
The subject of data set [8] is Mus musculus. Nature of the data set: Activity at cathepsin S in zymosan-induced inflammatory paw edema mouse model assessed as ipsi/contralateral paw fluorescent signal at 20 uM, iv in presence of Dexamethasone. Type of data set: functional, organism-based. A digest of the protocol:
(§3)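 Zymosan paw inflammation; groups n = 3. Dexamethasone 10 mg/kg oral in 0.6% methylcellulose/0.5% Tween80 1 day before zymosan, shortly after, and 1 h before probe; or E-64 10 or 30 mg/kg ip in 40% DMSO/PBS 2 days and 1 day before, shortly after zymosan, and 1 h before probe. Probe 20 µM iv (800 nmol/kg) 24 h post-zymosan; ipsi/contralateral paw fluorescence imaged.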

Data set [9] has as its system Mus musculus. Nature of the data set: Activity at cathepsin S in zymosan-induced inflammatory paw edema mouse model assessed as ipsi/contralateral paw fluorescent signal at 20 uM, iv in presence of 10 to 30 ug/ml E-64. The note with it: in the assay text read “10 to 30 mg/kg” for “10 to 30 ug/ml”. Type of data set: functional, organism-based. A digest of the protocol: as §3

For data set [10], the system named is CC(C)(C)OC(=O)NCC[C@H](NC(=O)[C@H](CC1CCCCC1)NC(=O)N1CCOCC1)C(=O)NCCNC(=O)OCC1c2ccccc2-c2ccccc21. Nature of the data set: Activity at recombinant cathepsin B. A digest of the protocol: (§4)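 Active-site-titrated (E-64) recombinant human cathepsins B, L, S and in-house cathepsin K, 10 nM final in pH 6.5 acetate/HEPES buffer with 300 mM NaCl, 0.001% Pluronic and L-cysteine; DMSO-dissolved Cy7/BHQ-3 quenched substrate 0.8–40 µM final (DMSO ≤1%); fluorescence read at 25 °C (λex 710, λem 767 nm); steady-state data fitted by non-linear least squares to Michaelis–Menten with substrate inhibition.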

The test system is the same in data set [11]. Nature of the data set: Ratio of Kcat/Km for recombinant cathepsin B. Put shortly: as §4

Stromelysin-1 (Homo sapiens), sequence (P08254 100-477 limits assumed): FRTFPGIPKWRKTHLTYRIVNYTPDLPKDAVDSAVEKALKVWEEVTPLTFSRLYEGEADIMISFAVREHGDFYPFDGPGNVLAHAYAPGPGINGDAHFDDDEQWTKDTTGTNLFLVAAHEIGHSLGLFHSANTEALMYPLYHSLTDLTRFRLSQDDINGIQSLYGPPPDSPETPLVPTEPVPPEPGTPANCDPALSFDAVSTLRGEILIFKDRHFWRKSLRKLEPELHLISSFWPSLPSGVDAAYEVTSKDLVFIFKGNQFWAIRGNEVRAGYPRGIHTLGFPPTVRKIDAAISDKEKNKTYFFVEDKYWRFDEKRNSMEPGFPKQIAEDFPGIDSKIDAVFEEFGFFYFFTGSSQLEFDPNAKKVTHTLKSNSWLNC
Neutrophil collagenase (Homo sapiens), sequence (P22894 101-467 limits assumed): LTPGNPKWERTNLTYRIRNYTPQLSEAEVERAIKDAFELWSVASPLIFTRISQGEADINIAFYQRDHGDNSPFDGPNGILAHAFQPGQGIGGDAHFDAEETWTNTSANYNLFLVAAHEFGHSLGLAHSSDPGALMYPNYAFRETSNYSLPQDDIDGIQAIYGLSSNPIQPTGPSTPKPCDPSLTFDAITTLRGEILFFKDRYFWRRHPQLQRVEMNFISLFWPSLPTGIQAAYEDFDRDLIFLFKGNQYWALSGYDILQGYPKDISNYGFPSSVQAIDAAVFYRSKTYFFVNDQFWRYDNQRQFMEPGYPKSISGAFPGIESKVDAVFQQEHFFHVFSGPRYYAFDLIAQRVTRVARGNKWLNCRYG

In the case of `CCN(CC)c1ccc2nc3ccc(/N=N/c4ccc(N(C)CCCC(=O)NCCNC(=O)[C@H](CCNC(=O)CCCCCN5\C(=C/C=C/C=C/C=C/C6N(CC)c7ccc(S(=O)(=O)O)cc7C6(C)C)C(C)(C)c6cc(S(=O)(=O)[O-])ccc65)NC(=O)[C@H](CC5CCCCC5)NC(=O)N5CCOCC5)cc4)cc3[n+](-c3ccccc3)c2c1` (stereo partly specified), the outcome in data set [1], in data set [2], in [3], in data set [4], in data set [8] and in [9] was inactive. The outcome in data set [5], in data set [6] and in data set [7] was Active.

For “Cathepsin B (Homo sapiens) (from UniProt P07858)”, in data set [10], the Km stood at 3.2 mM. Besides, the kcat/Km in data set [11] was found to be 332 M⁻¹ s⁻¹.
